MC4R antag cAMP: antagonists of human melanocortin 4 receptor (MC4R). MC4R-expressing cells, MTII-stimulated cAMP, LANCE TR-FRET. inhibition, % at 6.5 µM. actives 0.48% (n = 360,000);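 active means inhibition above its plate's cutoff, the mean of tested wells on that plate plus 3 SD, cut at about 29% in these data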
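System: U2OS-MC4R stable cell line; Technique: Eu-cAMP/anti-cAMP TR-FRET, emission 671 nm; Repeats: single well per compound; Also added: Melanotan II; Dosing: one concentration, 6.5 µM nominal; Schedule: 30-min compound, 1-h challenge, 1-h detection, room temperature.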
B2AR ag: human beta-2 adrenergic receptor agonism by FAP; P07550; Am2.2-beta2AR cells, FAP receptor internalization, flow cytometry; actives 0.43% (n = 340,000); response, % (no concentration beside the values);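 active means response above a set limit, near 3 SD of response in nonfluorescent compounds, cut at about 42% in these data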
Target sequence (P07550 whole entry, looked up): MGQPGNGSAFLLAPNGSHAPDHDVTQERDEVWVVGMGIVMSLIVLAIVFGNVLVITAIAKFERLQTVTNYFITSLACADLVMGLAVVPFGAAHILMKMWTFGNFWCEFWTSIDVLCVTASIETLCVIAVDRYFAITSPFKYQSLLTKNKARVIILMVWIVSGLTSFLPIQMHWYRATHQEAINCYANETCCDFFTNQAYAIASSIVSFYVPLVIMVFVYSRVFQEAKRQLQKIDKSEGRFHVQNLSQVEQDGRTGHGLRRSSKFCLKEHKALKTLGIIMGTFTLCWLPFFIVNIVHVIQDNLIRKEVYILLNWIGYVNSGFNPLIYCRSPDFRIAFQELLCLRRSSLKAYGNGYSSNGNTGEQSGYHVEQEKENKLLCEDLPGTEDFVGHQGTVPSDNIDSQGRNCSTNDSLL
TAAR1 antagonist: human TAAR1 antagonism. Q96RJ0. CHO RD-HGA16 TAAR1, Fluo-8 calcium fluorescence, antagonist. inhibition, % at 3 µM. actives 1.5% (n = 360,000). AID 624466;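 active means inhibition above a per-plate cutoff, the mean inhibition of test compounds on that plate plus 3 SD, cut at about 49% in these data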
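Test system – hTAAR1-expressing CHO RD-HGA16 cells, Gα16-coupled · Also added – β-PEA at EC80 concentration, post-compound challenge · Compound – 3 µM, single point · Incubation – dye loading 75 min at 37 °C, then 30 min room temperature · Measured by – Fluo-8 intracellular calcium dye fluorescence, real-time kinetic reads · Benchmarks – vehicle and agonist controls · Replicates – singlicate, one well per test compound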
MC4R ag barr: agonists of human melanocortin 4 receptor (MC4R) beta-arrestin; P32245; U2OS MC4R beta-arrestin complementation, luminescence; percent of melanotan II response, DMSO zero; activation, % at 8.9 µM; actives 0.98% (n = 360,000);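 active means activation above a per-plate cutoff, the mean activation of sample wells on that plate plus 3 SD, cut at about 8% in these data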
m5-HT2A agonist: activates the mouse 5-HT2A serotonin receptor | activation, % at 7.6 µM | CHO-K1 mHTR2A beta-arrestin complementation, luminescence; percent of 30 µM serotonin response | AID 624169 | actives 0.66% (n = 360,000);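 active means activation above a run cutoff, the mean activation of all tested compounds plus 3 SD, cut at about 14% in these data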
TAAR1 ag: human TAAR1 agonism | CHO RD-HGA16 TAAR1, Fluo-8 calcium fluorescence; vehicle wells 0%, saturating PEA agonist 100% | Q96RJ0 | activation, % at 3 µM | actives 0.99% (n = 360,000);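 active means activation above the mean activation of all test compounds in the run plus 3 SD, cut at about 38% in these data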
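Test system: RD-HGA16 (CHO) cells co-expressing Gα16 and hTAAR1; dosing: one-point dosing at 3 µM (nominal); timing: 17-24 h seeding, 75 min 37 °C dye, 30 min RT; signal: kinetic Fluo-8 calcium fluorescence; read-out basis: % activation relative to PEA EC100 response; controls: DMSO and PEA EC100; replicates: n 1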
Large screens that a line does not name were inactive. In the library only some 4.3% were active in any assay of this set; here they are far more common.

COc1ccc(CN=Cc2[nH]c3ccc(Br)c(Cl)c3c2O)cc1	TAAR1 antagonist 106
CC(=O)Nc1ccc(NC(=O)COC(=O)c2c3c(nc4ccccc24)CCN(Cc2ccccc2)C3)cc1	TAAR1 antagonist 63
CO/N=C/c1ccc(N2CCN(C(=O)c3ccc(Cl)cc3Cl)CC2)c([N+](=O)[O-])c1	TAAR1 antagonist 70, TAAR1 ag 43
CC(=O)n1cc(N(C(=O)CCl)c2ccc([N+](=O)[O-])cc2)c2ccccc21	MC4R antag cAMP 32.4, B2AR ag 61.5
Fc1ccc(/C=C2\CCCC3=C2Nc2ncnn2C3c2ccc(F)cc2)cc1 (configuration not stated)	TAAR1 antagonist 65
COc1ccccc1N(Cc1ccccc1)S(=O)(=O)c1cccc(C(=O)Nc2ccc(C)cn2)c1	TAAR1 antagonist 50
O=C(NCc1ccccc1)C(=O)NCC1CCCN1S(=O)(=O)c1cccs1 (configuration not stated)	none
CN(C)C(CNC(=O)CSC(=S)N1CCCC1)c1ccccc1 (configuration not stated)	none
CNC(=O)COC(=O)c1ccccc1Nc1ccccc1	none
O=S1(=O)C=C[C@@H](CO)N1Cc1ccc(Br)cc1	none (no result: MC4R antag cAMP, B2AR ag, MC4R ag barr)
CC(C)(C)OC(=O)N1CCC(C(=O)Nc2cccc(C(=O)NCCCc3ccccc3)c2)CC1	none
O=C(O)CCC(=O)NCCc1cccc(Cl)c1	TAAR1 ag 38
O=C(NCCN1C(=O)S/C(=C/c2ccccc2)C1=O)C1CCCN1C(=O)c1cccs1 (configuration not stated)	none
S=C(NCCc1ccccc1)Nc1cccc2cnccc12	TAAR1 ag 51
NC(Cc1ccc(Cl)cc1)c1csc(Nc2ccc(C(F)(F)F)cn2)n1 (configuration not stated)	TAAR1 ag 45 (no result: B2AR ag)
Cc1cccc(C)c1OCC(=O)N(Cc1ccc(Cl)cc1)C1CCS(=O)(=O)C1 (configuration not stated)	none
COCCCNC(=O)CSc1nc2ccccc2c(=O)n1CCc1ccc(S(N)(=O)=O)cc1	TAAR1 antagonist 57
CCNC(=O)c1cc2c(=O)n3cccc(C)c3nc2n(CCc2ccccc2)c1=N	B2AR ag 89
Cc1cccn2c(=O)c3cc(C(=O)NC4CCCC4)c(=N)n(CCc4ccccc4)c3nc12	B2AR ag 79
CC(=O)O[C@H]1C[C@@H](n2cnc3c(Cl)ncnc32)[C@@H]2OC(C)(C)O[C@@H]21	none (no result: MC4R antag cAMP, B2AR ag, MC4R ag barr, m5-HT2A agonist)
COc1cccc(NC(=O)/C=C/c2ccco2)c1	none
COc1ccccc1NC(=O)NC(=O)c1ccccc1	MC4R ag barr 8.8
CCCN1CCCCC(NC(C)=O)C1=O (configuration not stated)	none (no result: MC4R antag cAMP, B2AR ag, MC4R ag barr, m5-HT2A agonist)
COc1ccc(CC(=O)NNC(=O)c2ccc(SCc3cc(F)ccc3F)c([N+](=O)[O-])c2)cc1	MC4R ag barr 9.0
CON(C)S(=O)(=O)NC(=O)C1=C(N2CCCC2)COC1=O	none
O=C1CN(C(=O)c2ccccc2Br)C(c2ccc(F)cc2)c2cc(F)ccc2N1 (configuration not stated)	TAAR1 ag 40.8
COc1ccc(/C=C/C(=O)OCC(=O)NC2CCCCC2C)c(OC)c1 (configuration not stated)	none
CC(C)(C)c1ccc(/C=N/N2C(=O)CSC2=S)cc1	B2AR ag 65
COc1ccc2sc(-c3ccc(S(C)(=O)=O)cc3)c(C(=O)NCCc3c[nH]c4ccccc34)c2c1	TAAR1 antagonist 58
Cc1ccccc1-c1nnc(SCC(=O)N(C)c2c(N)n(Cc3ccccc3)c(=O)[nH]c2=O)n1C	none
CC(C)n1ncc2c(C(=O)NCCOc3ccccc3F)cc(C3CC3)nc21	TAAR1 antagonist 50
CC(=O)N1CCN(c2ccc(NCc3ccc(-c4ccc(Br)cc4)o3)cc2)CC1	TAAR1 antagonist 58
O=C(/C=C/c1ccco1)Nc1ccc(Oc2ccc(Cl)cc2)cc1	TAAR1 antagonist 78.1
CCOc1ccc(CCNC(=O)CCS(=O)(=O)c2ccc(C)cc2)cc1OCC	none
O=C(Nc1ccc(N2CCOCC2)c(Cl)c1)c1ccc(Br)o1	TAAR1 antagonist 60
C=C(C)Cn1c2ccc(NC(=O)NCCc3ccccc3)cc2c(=O)n1C	none (no result: B2AR ag)
COc1ccc(N2CCN(C(c3cccs3)C(C)NC(=O)C(=O)N3CCCCC3)CC2)cc1 (configuration not stated)	B2AR ag 70
CC1CC2(NC(=O)NC2=O)C(C)CN1C (configuration not stated)	none
O=C(Cn1cc([N+](=O)[O-])cn1)N1CCc2ccccc21	m5-HT2A agonist 16
O=C(Nc1cccc(NC(=O)c2ccccc2Cl)c1)c1ccc([N+](=O)[O-])o1	TAAR1 antagonist 55
Cc1ccc(NC(=O)C(=O)NCCCN2CCOCC2)c(C)c1	none
CCC(C(=O)Nc1c(C)cccc1C)n1c(-c2ccc(=O)[nH]c2)nc2ccccc21 (configuration not stated)	none (no result: MC4R antag cAMP, B2AR ag, MC4R ag barr)
C=CCC[C@H](Cc1ccc(F)cc1)C(=O)OC[C@@H](Cc1c[nH]c2ccccc12)NC(=O)[C@@H](CC=C)CC(=O)N(CCO)Cc1ccccc1	TAAR1 antagonist 51.0
O=C(NC(=S)Nc1ccccc1N1CCCCC1)c1ccccc1	MC4R ag barr 9.1
O=c1[nH]c2ccccc2c2ccc(Cl)cc12	MC4R ag barr 8.5
c1ccc(COC2CCCN(Cc3nc(-c4cnccn4)no3)C2)cc1 (configuration not stated)	none
CCCNC(=O)Cn1c(-c2ccc(F)cc2)cc(C(=O)OCC)c1C	MC4R ag barr 8.3
O=C(Nc1cccc(C(F)(F)F)c1)Nc1ccc2nc([C@@H]3O[C@H](CO)[C@@H](O)[C@H](O)[C@H]3O)[nH]c2c1	none (no result: B2AR ag)
CCOC(=O)c1nc2sc3c(c2c(=O)[nH]1)CCC(C)C3 (configuration not stated)	B2AR ag 56
Cc1cccn2c(=O)c3cc(C(N)=S)c(=N)n(CCCOC(C)C)c3nc12	B2AR ag 71
CC1CCCCC1NCC(=O)Nc1ccccc1-c1ccccc1 (configuration not stated)	MC4R ag barr 9.5
CCOC(=O)CCCCCCCCC(=O)Nc1ccc(-n2[nH]c(=O)cc2C)cc1	TAAR1 ag 44.4
CCCCCCCCN1C(=O)[C@@H](CC(=O)N2CCCC2)C[C@@]2(C(=O)OC)C1=C[C@H](C(C)(C)C)O[C@@H]2C	none (no result: MC4R antag cAMP, B2AR ag, MC4R ag barr, m5-HT2A agonist)
COc1ccc(/C=N/Nc2cc(C)nc3ccc(Br)cc23)cc1	MC4R ag barr 16
CC1=N/C(=C\c2ccc([N+](=O)[O-])cc2)C(=O)N1c1ccc(F)cc1F	none
